Experimental data published in ChEMBL document CHEMBL4145609, “Cytotoxic Drimane Sesquiterpenoids Isolated from Perenniporia maackiae” (2018).
Counter-ions that a name gives are not always drawn. Activity calls are given as the source filed them. The rule behind the calls is not given here.

What was measured:
Type in all cases: functional
ACHN = assay: Cytotoxicity against human ACHN cells assessed as inhibition of cell proliferation measured after 72 hrs by sulforhodamine B assay
Procedure, shortened: (§1)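 Cells seeded at 2 × 10^3 cells/well and exposed to a range of concentrations for 72 h, with adriamycin as reference. Fixed in 10% trichloroacetic acid overnight at 4 °C, stained with 0.4% SRB for 1 h, washed with 1% acetic acid, dye solubilized in 10 mM Tris, absorbance read at 690 nm. GI50 taken from dose–response curves corrected for starting cell count; mean of triplicates.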

HCT-15 = assay: Cytotoxicity against human HCT15 cells assessed as inhibition of cell proliferation measured after 72 hrs by sulforhodamine B assay; details: for GI50: HCT-15, 72 h; procedure, shortened: as §1
MDA-MB-231 = assay: Cytotoxicity against human MDA-MB-231 cells assessed as inhibition of cell proliferation measured after 72 hrs by sulforhodamine B assay; details: for GI50: MDA-MB-231, 72 h; procedure, shortened: as §1
NCI-H23 = assay: Cytotoxicity against human NCI-H23 cells assessed as inhibition of cell proliferation measured after 72 hrs by sulforhodamine B assay; details: for GI50: NCI-H23, 72 h; procedure, shortened: as §1
NUGC-3 = assay: Cytotoxicity against human NUGC3 cells assessed as inhibition of cell proliferation measured after 72 hrs by sulforhodamine B assay; details: for GI50: NUGC-3, 72 h; procedure, shortened: as §1
PC-3 = assay: Cytotoxicity against human PC3 cells assessed as inhibition of cell proliferation measured after 72 hrs by sulforhodamine B assay; details: for GI50: PC-3, 72 h; procedure, shortened: as §1

Question: Which GI50 (ACHN) does the source give for `CC1(C)CCC[C@@]2(C)[C@H]1[C@@H](O)C=C1CO[C@@H](O)[C@@]12O` here?
Answer: 2000 nM

Question: What about the GI50 (HCT-15) of the same compound?
Answer: 1800 nM

Question: And the GI50 (MDA-MB-231)?
Answer: 2300 nM

Question: And the GI50 (NCI-H23)?
Answer: 2100 nM

Question: And the GI50 (NUGC-3)?
Answer: 2400 nM

Question: What about the GI50 (PC-3) of the same compound?
Answer: 6000 nM

Question: With `CO[C@H]1C=C2CO[C@@H](O)[C@]2(O)[C@@]2(C)CCCC(C)(C)[C@H]12` as the compound, how does the GI50 (ACHN) read?
Answer: 1200 nM

Question: And the GI50 (HCT-15)?
Answer: 1600 nM

Question: What about the GI50 (MDA-MB-231) of the same compound?
Answer: 1500 nM

Question: What about the GI50 (NCI-H23) of the same compound?
Answer: 1400 nM

Question: What about the GI50 (NUGC-3) of the same compound?
Answer: 1900 nM

Question: And the GI50 (PC-3)?
Answer: 2000 nM

Question: With `CO[C@@H]1C=C2CO[C@@H](O)[C@]2(O)[C@@]2(C)CCCC(C)(C)[C@H]12` as the compound, how does the Activity (ACHN) read?
Answer: inactive

Question: What about the Activity (HCT-15) of the same compound?
Answer: inactive

Question: And the Activity (MDA-MB-231)?
Answer: inactive

Question: What about the Activity (NCI-H23) of the same compound?
Answer: inactive

Question: What about the Activity (NUGC-3) of the same compound?
Answer: inactive

Question: And the Activity (PC-3)?
Answer: inactive

Question: What does the source list for `C[C@]1(CO)CCC[C@@]2(C)[C@H]1[C@H](O)C=C1CO[C@@H](O)[C@@]12O`?
Answer: Activity (ACHN): inactive; Activity (HCT-15): inactive; Activity (MDA-MB-231): inactive; Activity (NCI-H23): inactive; Activity (NUGC-3): inactive; Activity (PC-3): inactive

Question: `CC1(C)CCC[C@@]2(C)[C@H]1C(=O)C=C1CO[C@@H](O)[C@@]12O` was tested. Which GI50 (ACHN) did it give?
Answer: 3600 nM

Question: And the GI50 (HCT-15)?
Answer: 5400 nM

Question: And the GI50 (MDA-MB-231)?
Answer: 4000 nM

Question: And the GI50 (NCI-H23)?
Answer: 4300 nM

Question: What about the GI50 (NUGC-3) of the same compound?
Answer: 2300 nM

Question: And the GI50 (PC-3)?
Answer: 4600 nM

Question: How did the Activity (ACHN) turn out when `CC(=O)O[C@@H]1C=C2CO[C@@H](O)[C@]2(O)[C@@]2(C)CC[C@H](O)C(C)(C)[C@H]12` was run?
Answer: inactive

Question: What about the Activity (HCT-15) of the same compound?
Answer: inactive

Question: And the Activity (MDA-MB-231)?
Answer: inactive

Question: What about the Activity (NCI-H23) of the same compound?
Answer: inactive

Question: What about the Activity (NUGC-3) of the same compound?
Answer: inactive

Question: What about the Activity (PC-3) of the same compound?
Answer: inactive

Question: `COc1cccc2c1C(=O)c1c(O)c3c(c(O)c1C2=O)C[C@@](O)(C(=O)CO)C[C@@H]3O[C@H]1C[C@H](N)[C@H](O)[C@H](C)O1` [DOXORUBICIN HYDROCHLORIDE] was tested. Which GI50 (ACHN) did it give?
Answer: 70 nM

Question: And the GI50 (HCT-15)?
Answer: 50 nM

Question: And the GI50 (MDA-MB-231)?
Answer: 70 nM

Question: And the GI50 (NCI-H23)?
Answer: 80 nM

Question: What about the GI50 (NUGC-3) of the same compound?
Answer: 70 nM

Question: What about the GI50 (PC-3) of the same compound?
Answer: 90 nM
